≈ marks a conversion by molar mass, not a printed value.

Among the data in ChEMBL document CHEMBL1153950, “The synthesis and biological evaluation of some caffeic acid amide derivatives: E-2-cyano-(3-substituted phenyl)acrylamides” (Bioorg Med Chem Lett, 2009) are IC50 and inhibition values, retold here.

The test system of one assay is BGC-823. As to the kind of experiment: Antitumor activity against human BGC823 cells by MTT assay. The class given is functional, cell-based. Summed up: (§1)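 Screened in vitro by MTT assay on human gastric carcinoma BGC-823, nasopharyngeal carcinoma KB and hepatoma BEL-7402 cell lines; cis-diamminedichloroplatinum (DDP) served as positive control.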
In general terms: Formazan colour is commonly taken as a measure of viable cells.

The next assay deals with Bel-7402. Briefly: Antitumor activity against human Bel7402 cells by MTT assay. In kind it is functional, cell-based. Summed up: as §1
The next assay concerns KB. As to the kind of experiment: Antitumor activity against human KB cells by MTT assay. In kind it is functional, cell-based. The method, boiled down:
as §1

Assay [1] has as its target Acetylcholinesterase (Homo sapiens) (UniProt P22303). Briefly: Inhibition of acetylcholinesterase at 25 uM.

Chain of Acetylcholinesterase (Homo sapiens) (P22303 whole entry): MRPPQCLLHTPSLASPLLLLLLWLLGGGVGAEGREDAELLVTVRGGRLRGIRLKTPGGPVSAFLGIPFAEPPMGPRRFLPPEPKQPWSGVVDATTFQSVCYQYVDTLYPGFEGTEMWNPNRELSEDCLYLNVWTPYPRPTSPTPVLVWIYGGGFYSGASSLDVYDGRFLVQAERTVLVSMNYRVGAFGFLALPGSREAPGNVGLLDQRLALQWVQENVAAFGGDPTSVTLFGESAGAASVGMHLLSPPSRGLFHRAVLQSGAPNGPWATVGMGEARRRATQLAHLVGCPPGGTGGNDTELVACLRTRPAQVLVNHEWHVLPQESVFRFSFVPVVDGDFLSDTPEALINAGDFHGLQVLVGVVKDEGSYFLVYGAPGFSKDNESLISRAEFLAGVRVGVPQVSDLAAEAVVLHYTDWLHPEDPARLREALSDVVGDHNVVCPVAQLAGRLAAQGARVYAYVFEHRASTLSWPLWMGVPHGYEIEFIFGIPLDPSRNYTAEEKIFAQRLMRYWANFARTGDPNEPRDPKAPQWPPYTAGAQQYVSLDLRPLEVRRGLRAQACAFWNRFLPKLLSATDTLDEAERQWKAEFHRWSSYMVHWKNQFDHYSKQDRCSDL

For the compound `N#C/C(=C\c1cc(O)c(O)c([N+](=O)[O-])c1)C(=O)N(c1ccccc1)c1ccccc1`, the figures for the concentration for half-maximal inhibition (IC50) with BGC-823, in the assay with Bel-7402 and in the assay on KB were greater than 100 µg/mL, 56.2 µg/mL (≈ 140 µM) and 104 µg/mL (≈ 259 µM), respectively. The inhibition (in general, the share of the control response that was lost under treatment) in assay [1] came out at 7.38%.

Regarding `Cc1cccc(NC(=O)/C(C#N)=C/c2cc(O)c(O)c([N+](=O)[O-])c2)c1`, in the assay on BGC-823, the IC50 (in general, the midpoint of a concentration-inhibition curve) was 5.6 µg/mL (≈ 16.5 µM). For the same compound, in assay [1], the inhibition stood at 2.73%.

In the case of `N#C/C(=C\c1cc(O)c(O)c([N+](=O)[O-])c1)C(=O)N1CCOCC1`, the half-maximal inhibitory concentration (IC50) with BGC-823, with Bel-7402 and with KB was greater than 100 µg/mL each time. In addition, in assay [1], the inhibition came out at 3%.

`COc1cc(/C=C(\C#N)C(=O)Nc2cccc(Cl)c2)cc([N+](=O)[O-])c1O`: the IC50 with BGC-823 came to 26.1 µg/mL (≈ 69.8 µM); in the assay on Bel-7402, 21.1 µg/mL (≈ 56.5 µM); in the assay on KB it was 56.6 µg/mL (≈ 151 µM). In addition, in assay [1], the inhibition turned out to be 1.64%.

Turning to `N#C/C(=C\c1cc(O)c(O)c([N+](=O)[O-])c1)C(N)=O`, the IC50 in the assay with BGC-823, in the assay on Bel-7402 and with KB was greater than 100 µg/mL throughout. The same compound had an inhibition in assay [1] of 1.09%.

As for `N#C/C(=C\c1cc(O)c(O)c([N+](=O)[O-])c1)C(=O)Nc1ccccc1Cl`, the half-maximal inhibitory concentration (IC50) in the assay on BGC-823 worked out at 10.5 µg/mL (≈ 29.2 µM); in the assay on Bel-7402, 24 µg/mL (≈ 66.7 µM); in the assay with KB, 37.4 µg/mL (≈ 104 µM). In assay [1], this compound registered an inhibition of 0.95%.

As for `N#C/C(=C\c1cc(O)c(O)c([N+](=O)[O-])c1)C(=O)Nc1cccc(Cl)c1`, the 50% inhibitory concentration (IC50) with BGC-823 is greater than 100 µg/mL; with Bel-7402, 40.1 µg/mL (≈ 111 µM); in the assay on KB, 72.7 µg/mL (≈ 202 µM). In assay [1], the inhibition is 4.37%.

As to `N#C/C(=C\c1cc(O)c(O)c([N+](=O)[O-])c1)C(=O)N1CCCCC1`, the half-maximal inhibitory concentration (IC50) in the assay on BGC-823, with Bel-7402 and in the assay on KB was greater than 100 µg/mL in each case. For the same compound, the inhibition in assay [1] was determined as 0.27%.

As for `COc1c(O)ccc(/C=C(\C#N)C(=O)Nc2cccc(Cl)c2)c1[N+](=O)[O-]`, the IC50 is greater than 100 µg/mL with BGC-823, 65.3 µg/mL (≈ 175 µM) in the assay on Bel-7402 and greater than 100 µg/mL with KB. The same compound showed an inhibition in assay [1] of 2.19%.

`COc1ccc(NC(=O)/C(C#N)=C/c2cc(O)c(O)c([N+](=O)[O-])c2)cc1`: the figures for the IC50 in the assay with BGC-823, in the assay with Bel-7402 and with KB were 45.4 µg/mL (≈ 128 µM), greater than 100 µg/mL and 29.2 µg/mL (≈ 82.2 µM), respectively. The inhibition in assay [1] was 4.64%.
